Test results: ChEMBL document CHEMBL1132990, “Synthesis, conformational analysis, and biological activity of C-thioribonucleosides related to tiazofurin” (J Med Chem, 2000)

Legend:
[1] = molecular target: Inosine-5'-monophosphate dehydrogenase (IMPDH) (Homo sapiens) (UniProt P20839+P12268); assay: Inhibitory activity against Inosine-5'-monophosphate dehydrogenase in human myelogenous leukemia K562 cells in culture.; type: cell-based; details: concentration not given here
K562 [2] = assay: Tested for the influence on the ribonucleotide (GTP) concentration in myelogenous leukemia K562 cell culture.; type: functional, Homo sapiens
Procedure, shortened: (§1)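 Cultured K562 cells given 100 µM compound (2 µM for reference furanoside) or saline for 2 h at 37 °C, then centrifuged, washed once in cold saline and extracted with cold 10% trichloroacetic acid before nucleotide pool measurement.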

K562 [3] = assay: Tested for the influence on the ribonucleotide (IMP) concentration in myelogenous leukemia K562 cell culture.; type: functional, Homo sapiens; procedure, shortened: as §1
K562 [4] = assay: Concentration required to inhibit 50% of the cell proliferation of the Human myelogenous leukemia K562 cells.; type: functional, cell-based
Procedure, shortened: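 K562 cells in log phase (RPMI 1640 + 10% FBS, 5% CO2, 37 °C), seeded at 1 × 10⁵ cells/mL and exposed continuously to compounds (0.5-100 µM, in saline) or saline for 48 h. Cells counted by Coulter counter; inhibition = % reduction in proliferation versus saline; IC50 = concentration giving 50% inhibition at 48 h.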

Sequence of Inosine-5'-monophosphate dehydrogenase (IMPDH) (Homo sapiens) (P20839 whole entry, looked up, other chains not shown): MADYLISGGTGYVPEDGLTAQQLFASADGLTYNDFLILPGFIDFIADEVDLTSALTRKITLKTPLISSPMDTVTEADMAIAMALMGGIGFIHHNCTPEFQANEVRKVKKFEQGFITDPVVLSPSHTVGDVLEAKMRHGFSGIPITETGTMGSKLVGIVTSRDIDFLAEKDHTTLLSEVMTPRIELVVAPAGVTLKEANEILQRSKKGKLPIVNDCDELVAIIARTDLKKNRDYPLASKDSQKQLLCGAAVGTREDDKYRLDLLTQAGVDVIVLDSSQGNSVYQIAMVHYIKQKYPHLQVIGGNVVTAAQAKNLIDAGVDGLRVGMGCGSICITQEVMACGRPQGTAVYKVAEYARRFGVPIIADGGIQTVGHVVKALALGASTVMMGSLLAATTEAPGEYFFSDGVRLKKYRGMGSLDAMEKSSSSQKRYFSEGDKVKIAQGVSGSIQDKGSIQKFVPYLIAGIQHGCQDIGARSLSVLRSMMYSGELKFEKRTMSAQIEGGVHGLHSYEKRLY

| Structure (SMILES) | inhibition [1] [%] | Control (K562 [2]) [%] | Control (K562 [3]) [%] | IC50 (K562 [4]) [µM] |
| --- | --- | --- | --- | --- |
| NC(=O)c1csc([C@@H]2O[C@H](CO)[C@@H](O)[C@H]2O)c1 | 76 | 96.6 | 112 | 1.7 |
| NC(=O)c1coc([C@@H]2S[C@H](CO)[C@H](O)C2O)c1 (stereo not given in full) [FURANTHIOFURIN] |  | 66.1 | 105 | 4700 |
| NC(=O)c1csc([C@@H]2S[C@H](CO)[C@H](O)C2O)c1 (stereo not given in full) [THIOPHENTHIOFURIN] |  | 83.9 | 111 | 67 |
